viability, differential viability (reversal) and inhibition data for twelve molecules are collected here from PubChem BioAssay.

A word on the viability: it is a read-out of living cells in per cent, often relative to untreated cells. What is called inhibition is the drop in the measured response relative to a control, in per cent.

Experiment [1] can be described thus: SK-BR-3 cell growth inhibitors, pilot screen, 24 h, human (AID 572;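 active = viability at or below 10% of carrier control in both of two separate runs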;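 also: compound exposure lasted between 18 and 24 h rather than exactly 24 h; 100% = carrier-treated control wells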). The settings on record: SK-BR-3 viability, CellTiter-Glo luminescence, at 10 µM, stronger effect = lower value. On the technique in general: In ATP-based viability assays light output follows the ATP content of the culture.
Experiment [2] is described as follows: HUVEC growth inhibition – cell-based, human, primary screen (AID 575).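 Also: 100% = median of untreated cell wells with 0.1% DMSO on each plate.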 The settings on record: HUVEC proliferation, CellTiter-Glo luminescence, 72 h; at 10 µM; stronger effect = lower value. The essentials:
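Test system – primary HUVEC, no more than 12 passages · Dosing – one dose, 10 µM final, 0.1% DMSO · Times – 72 h treatment at 37 °C · Measured by – ATP-based CellTiter-Glo luminescent read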

A short description of experiment [3]: growth inhibitors of H69AR lung tumor, primary screen, human, duplicate replicates (AID 580;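 active = viability at or under a set limit in both replicates, limit being median viability minus 3 SD, cut at about 48% in these data, passing the limit was not always enough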;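 also: 100% = mean luminescence of untreated wells and 0% = no signal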). The conditions noted are these: H69AR lung tumor cells viability, ATP luminescence, 72 h; at 10 µM; stronger effect = lower value.
A short description of experiment [4]: reversal of MRP1-mediated doxorubicin resistance, pilot screen, H69AR cells, doxorubicin co-treatment (AID 601;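 active = viability loss from added drug above about 55%, and viability with drug at most 40%, in both replicates, limit read from the data, passing the limit was not always enough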). The settings on record: CellTiter-Glo, 72 h, at 10 µM; for differential viability (reversal): stronger effect = higher value.
Experiment [5] in a line: 384-well plate pilot, post-Golgi transport modulator project, inhibition of yeast transport mutant growth (AID 636; in the data active = inhibition above about 31%). The settings on record: absorbance 615 nm, about 18 h, stronger effect = higher value.
A short description of experiment [6]: growth suppression of yeast trafficking mutant, preliminary HTS, modulators of trafficking downstream of Golgi apparatus project, 1536-format plate, OD 615 nm (AID 637; in the data active = inhibition above about 30%). The settings on record: yeast transport mutant growth, absorbance 615 nm, 18 h; stronger effect = higher value.
The mark [7] stands for this setting: H69AR cells + 2 uM doxorubicin, measured here: viability with 2 uM doxorubicin, stronger effect = lower value.
Where [8] appears, read: H69AR cells, compound alone cytotoxicity.

Active and inactive are the calls of the source.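 The calls were made as follows, unless noted: active = viability at or below 30% in both replicate assays; inconclusive = viability at or below 30% in just one of the two assays; inactive = the rest.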

As for `CCOC(=O)c1c(C(F)(F)C(F)(F)C(F)(F)C(F)(F)F)n[nH]c1C`, the viability in experiment [1] is 63% (inactive); in experiment [2], 79.5% (inactive); in experiment [3], 76.8% (inactive); in experiment [4] (setting [7]) it was 51.7%; in experiment [4] (setting [8]), 76.8%. Also, the differential viability (reversal) in experiment [4] (H69AR cells + 2 uM doxorubicin) is 25.1% (inactive). Also, the inhibition was -5.75% (inactive) in experiment [5] and 4% (inactive) in experiment [6].
`COc1ccccc1N1CCN(CC(O)COc2cccc3ccccc23)CC1` (stereo unspecified): the viability in experiment [1] was 83% (inactive); in experiment [2] it was 74.9% (inactive); in experiment [3] it was 77.4% (inactive); in experiment [4] (setting [7]) it was 90.7%; in experiment [4] (setting [8]), 77.4%. For the same molecule, the differential viability (reversal) in experiment [4] (H69AR cells + 2 uM doxorubicin) is -13.3% (inactive). Moreover, the inhibition is -1.3% (inactive) in experiment [5] and -1.5% (inactive) in experiment [6].
On to `O=C(CN1C(=O)c2cccc3cccc1c23)Nc1ccccc1C(=O)NCc1ccco1`, for which the viability in experiment [1] was 89% (inactive); in experiment [2], 108% (inactive); in experiment [3], 78.9% (inactive); in experiment [4] (setting [7]), 81.8%; in experiment [4] (setting [8]), 78.9%. For the same molecule, in experiment [4] (H69AR cells + 2 uM doxorubicin), the differential viability (reversal) is -2.93% (inactive). Further, the inhibition in experiment [5] is -1.49% (inactive); in experiment [6] it was -8.67% (inactive).
On to `COc1ccc(C2c3c(oc4ccccc4c3=O)C(=O)N2Cc2ccncc2)cc1OC` (stereo unspecified), for which the viability is 91% (inactive) in experiment [1]; 96.7% (inactive) in experiment [2]; 93.7% (inactive) in experiment [3]; 95.8% in experiment [4] (setting [7]); 93.7% in experiment [4] (setting [8]). Moreover, the differential viability (reversal) in experiment [4] (H69AR cells + 2 uM doxorubicin) was -2.17% (inactive). Further, the results for the inhibition in experiment [5] and in experiment [6] were -7.84% (inactive) and 0.18% (inactive), respectively.
As for `CC(C)C[C@H](NC(=O)Nc1cccc(C(F)(F)F)c1)C(=O)O`, the viability is 115% (inactive) in experiment [1]; 98.1% (inactive) in experiment [2]; 106% (inactive) in experiment [3]; 91.8% in experiment [4] (setting [7]); 106% in experiment [4] (setting [8]). In addition, in experiment [4] (H69AR cells + 2 uM doxorubicin), the differential viability (reversal) is 14.6% (inactive). Also, the inhibition was -4.25% (inactive) in experiment [5] and -0.81% (inactive) in experiment [6].
Take `Cc1nc2ncnn2c(C)c1CCC(=O)NCCCN1CCN(c2cccc(Cl)c2)CC1`: the viability in experiment [1] is 78% (inactive); in experiment [2], 76.4% (inactive); in experiment [3] it was 96.5% (inactive); in experiment [4] (setting [7]), 90.1%; in experiment [4] (setting [8]), 96.5%. In experiment [4] (H69AR cells + 2 uM doxorubicin), the differential viability (reversal) was 6.44% (inactive). The inhibition in experiment [5] is -2.21% (inactive); in experiment [6], -3.77% (inactive).
Regarding `CC(C)n1c(NCc2c[nH]c3ccccc23)nc2ccccc21`, the viability in experiment [1] is 91% (inactive); in experiment [2] it was 79.6% (inactive); in experiment [3], 74.8% (inactive); in experiment [4] (setting [7]) it was 78.4%; in experiment [4] (setting [8]), 74.8%. Also, in experiment [4] (H69AR cells + 2 uM doxorubicin), the differential viability (reversal) was -3.61% (inactive). The inhibition was -9.45% (inactive) in experiment [5] and -5.16% (inactive) in experiment [6].
As to `Cc1nc2sccn2c(=O)c1CCN1CCC(=C(c2ccc(F)cc2)c2ccc(F)cc2)CC1`, the viability in experiment [1] is 111% (inactive); in experiment [2] it was 11.5% (active); in experiment [3] it was 85.7% (inactive); in experiment [4] (setting [7]), 87.8%; in experiment [4] (setting [8]), 85.7%. Moreover, the differential viability (reversal) in experiment [4] (H69AR cells + 2 uM doxorubicin) is -2.19% (inactive). Further, the inhibition in experiment [5] was 1.04% (inactive); in experiment [6], 6.17% (inactive).
Regarding `O=C(CSc1nnc(-c2ccco2)n1CC1CCCO1)N1CCCCC1` (stereo unspecified), the viability in experiment [1] was 94% (inactive); in experiment [2], 106% (inactive); in experiment [3], 97.6% (inactive); in experiment [4] (setting [7]) it was 92.7%; in experiment [4] (setting [8]), 97.6%. Moreover, the differential viability (reversal) in experiment [4] (H69AR cells + 2 uM doxorubicin) is 4.84% (inactive). Further, the inhibition was -3.6% (inactive) in experiment [5] and 0.36% (inactive) in experiment [6].
For `Cc1cc(O)c(NC(=O)c2ccc(Br)o2)cc1C`, the viability in experiment [1] is 98% (inactive); in experiment [2] it was 71% (inactive); in experiment [3], 73.2% (inactive); in experiment [4] (setting [7]) it was 88.2%; in experiment [4] (setting [8]), 73.2%. Also, in experiment [4] (H69AR cells + 2 uM doxorubicin), the differential viability (reversal) was -15% (inactive). The inhibition in experiment [5] is -6.08% (inactive); in experiment [6], 1.5% (inactive).
With `COc1cc(S(=O)(=O)NC2CCCCC2C)ccc1Cl` (stereo unspecified), the viability in experiment [1] was 83% (inactive); in experiment [2], 98.3% (inactive); in experiment [3] it was 92.4% (inactive); in experiment [4] (setting [7]), 95.8%; in experiment [4] (setting [8]), 92.4%. Further, in experiment [4] (H69AR cells + 2 uM doxorubicin), the differential viability (reversal) was -3.38% (inactive). In addition, the inhibition in experiment [5] was -7.81% (inactive); in experiment [6], 1.45% (inactive).
`O=C(CN1CCCN(S(=O)(=O)c2ccc(Br)cc2)CC1)Nc1ccc2c(c1)OCO2`: the viability was 91% (inactive) in experiment [1]; 75% (inactive) in experiment [2]; 6.58% (active) in experiment [3]; 16.9% in experiment [4] (setting [7]); 6.58% in experiment [4] (setting [8]). The differential viability (reversal) in experiment [4] (H69AR cells + 2 uM doxorubicin) is -10.3% (inactive). The inhibition in experiment [5] is -0.52% (inactive); in experiment [6], 3.77% (inactive).
